Reference: ChEMBL document CHEMBL4190320, “Clathrodin, hymenidin and oroidin, and their synthetic analogues as inhibitors of the voltage-gated potassium channels” (Eur J Med Chem, 2017)
Activity calls are given as the source filed them. No cut-off for these calls is given here.

Experiments:
[1] = target: Potassium voltage-gated channel subfamily A member 2 (Homo sapiens, UniProt P16389); assay: Inhibition of human Kv1.2 expressed in CHO cells at -80 mV holding potential by whole cell automated patch clamp method; type: cell-based
Method in brief: (§1)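 Human channels stably expressed in CHO cells, dissociated with 0.05% trypsin-EDTA, held in serum-free medium and resuspended in extracellular solution just before recording. Whole-cell QPatch recordings used a -80 mV holding potential and 500 ms steps to +30 mV at 0.067 Hz. Series resistance was 80% compensated with P/n leak subtraction. After 0.1% DMSO vehicle, four escalating concentrations were applied cumulatively.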

[2] = target: Potassium voltage-gated channel subfamily A member 6 (Homo sapiens, UniProt P17658); assay: Inhibition of human Kv1.6 expressed in CHO cells at -80 mV holding potential by whole cell automated patch clamp method; type: cell-based; method in brief: as §1
[3] = target: Potassium voltage-gated channel subfamily A member 4 (Homo sapiens, UniProt P22459); assay: Inhibition of human Kv1.4 expressed in CHO cells at -80 mV holding potential by whole cell automated patch clamp method; type: cell-based; method in brief: as §1
[4] = target: Potassium voltage-gated channel subfamily A member 1 (Homo sapiens, UniProt Q09470); assay: Inhibition of human Kv1.1 expressed in CHO cells at -80 mV holding potential by whole cell automated patch clamp method; type: cell-based; method in brief: as §1
[5] = target: Potassium voltage-gated channel subfamily A member 5 (Homo sapiens, UniProt P22460); assay: Inhibition of human Kv1.5 expressed in CHO cells at -80 mV holding potential by whole cell automated patch clamp method; type: cell-based
[6] = target: T1, Potassium voltage-gated channel subfamily A member 3 (Homo sapiens, UniProt P22001); assay: Inhibition of human Kv1.3 expressed in Xenopus laevis oocytes at 1 uM at -90 mV holding potential by two-electrode voltage clamp assay relative to control
[7] = target: Potassium voltage-gated channel subfamily A member 5 (Rattus norvegicus) (UniProt P19024); assay: Inhibition of rat Kv1.5 expressed in Xenopus laevis oocytes at 1 uM at -90 mV holding potential by two-electrode voltage clamp assay relative to control; type: cell-based
[8] = target: Potassium voltage-gated channel subfamily A member 4 (Rattus norvegicus) (UniProt P15385); assay: Inhibition of rat Kv1.4 expressed in Xenopus laevis oocytes at 1 uM at -90 mV holding potential by two-electrode voltage clamp assay relative to control; type: cell-based
[9] = target: Potassium voltage-gated channel subfamily A member 1 (Rattus norvegicus) (UniProt P10499); assay: Inhibition of rat Kv1.1 expressed in Xenopus laevis oocytes at 1 uM at -90 mV holding potential by two-electrode voltage clamp assay relative to control; type: cell-based
[10] = target: Potassium voltage-gated channel subfamily A member 2 (Rattus norvegicus) (UniProt P63142); assay: Inhibition of rat Kv1.2 expressed in Xenopus laevis oocytes at 1 uM at -90 mV holding potential by two-electrode voltage clamp assay relative to control; type: cell-based
[11] = target: T1, Potassium voltage-gated channel subfamily A member 3; assay: Inhibition of human Kv1.3 expressed in CHO cells at -80 mV holding potential by whole cell automated patch clamp method; type: cell-based; method in brief: as §1
Target sequence in this assay (P22001 whole entry): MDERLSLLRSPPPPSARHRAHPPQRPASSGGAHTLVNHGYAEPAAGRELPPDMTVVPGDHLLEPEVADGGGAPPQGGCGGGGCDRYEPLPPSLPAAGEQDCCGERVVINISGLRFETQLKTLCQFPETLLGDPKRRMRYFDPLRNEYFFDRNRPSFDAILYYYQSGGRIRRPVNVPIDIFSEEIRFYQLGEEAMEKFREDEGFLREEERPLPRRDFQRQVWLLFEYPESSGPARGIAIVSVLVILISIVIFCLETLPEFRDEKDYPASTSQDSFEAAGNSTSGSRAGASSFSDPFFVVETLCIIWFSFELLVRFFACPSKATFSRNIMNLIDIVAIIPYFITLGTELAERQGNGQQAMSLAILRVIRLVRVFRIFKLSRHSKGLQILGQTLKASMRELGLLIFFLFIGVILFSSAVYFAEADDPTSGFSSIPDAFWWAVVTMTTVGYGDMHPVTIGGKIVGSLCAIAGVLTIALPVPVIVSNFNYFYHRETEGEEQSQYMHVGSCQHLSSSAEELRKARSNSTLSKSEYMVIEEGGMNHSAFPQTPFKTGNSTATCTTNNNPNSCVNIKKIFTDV

[12] = target: Potassium voltage-gated channel subfamily A member 6 (Rattus norvegicus) (UniProt P17659); assay: Inhibition of rat Kv1.6 expressed in Xenopus laevis oocytes at 1 uM at -90 mV holding potential by two-electrode voltage clamp assay relative to control; type: cell-based
[13] = test system: Potassium voltage-gated channel subfamily H member 1 (Homo sapiens); assay: Inhibition of human Kv10.1 expressed in Xenopus laevis oocytes at 1 uM at -90 mV holding potential by two-electrode voltage clamp assay relative to control
[14] = target: Potassium voltage-gated channel subfamily A member 4 (Rattus norvegicus, UniProt P15385); assay: Inhibition of rat Kv1.4 expressed in Xenopus laevis oocytes at -90 mV holding potential by two-electrode voltage clamp assay; type: cell-based
Method in brief: (§2)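 Stage V-VI Xenopus laevis oocytes were injected with 50 nL cRNA (1 ng/nL). Currents were recorded by two-electrode voltage clamp. IC50 values come from at least 3 independent experiments and are given as mean ± standard error.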

[15] = target: Potassium voltage-gated channel subfamily A member 6 (Rattus norvegicus, UniProt P17659); assay: Inhibition of rat Kv1.6 expressed in Xenopus laevis oocytes at -90 mV holding potential by two-electrode voltage clamp assay; type: cell-based; method in brief: as §2
[16] = target: T1, Potassium voltage-gated channel subfamily A member 3; assay: Inhibition of human Kv1.3 expressed in Xenopus laevis oocytes at -90 mV holding potential by two-electrode voltage clamp assay

Chain of Potassium voltage-gated channel subfamily A member 5 (Rattus norvegicus) (P19024 whole entry): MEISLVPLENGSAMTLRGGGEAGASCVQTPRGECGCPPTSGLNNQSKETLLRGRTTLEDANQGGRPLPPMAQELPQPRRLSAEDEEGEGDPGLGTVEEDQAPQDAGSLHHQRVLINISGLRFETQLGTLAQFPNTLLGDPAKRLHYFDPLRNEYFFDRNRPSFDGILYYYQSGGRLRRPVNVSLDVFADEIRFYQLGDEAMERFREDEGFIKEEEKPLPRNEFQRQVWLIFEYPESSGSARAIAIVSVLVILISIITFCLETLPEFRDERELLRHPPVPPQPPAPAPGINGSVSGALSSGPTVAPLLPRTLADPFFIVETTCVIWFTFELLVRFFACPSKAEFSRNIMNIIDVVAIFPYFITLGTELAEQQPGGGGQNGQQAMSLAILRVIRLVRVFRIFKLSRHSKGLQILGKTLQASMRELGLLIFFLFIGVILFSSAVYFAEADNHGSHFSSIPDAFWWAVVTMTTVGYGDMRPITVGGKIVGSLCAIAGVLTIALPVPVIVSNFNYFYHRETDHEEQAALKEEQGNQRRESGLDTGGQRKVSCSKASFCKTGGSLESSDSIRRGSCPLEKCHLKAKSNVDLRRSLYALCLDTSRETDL
Chain of Potassium voltage-gated channel subfamily A member 6 (Rattus norvegicus, UniProt P17659) (P17659 whole entry): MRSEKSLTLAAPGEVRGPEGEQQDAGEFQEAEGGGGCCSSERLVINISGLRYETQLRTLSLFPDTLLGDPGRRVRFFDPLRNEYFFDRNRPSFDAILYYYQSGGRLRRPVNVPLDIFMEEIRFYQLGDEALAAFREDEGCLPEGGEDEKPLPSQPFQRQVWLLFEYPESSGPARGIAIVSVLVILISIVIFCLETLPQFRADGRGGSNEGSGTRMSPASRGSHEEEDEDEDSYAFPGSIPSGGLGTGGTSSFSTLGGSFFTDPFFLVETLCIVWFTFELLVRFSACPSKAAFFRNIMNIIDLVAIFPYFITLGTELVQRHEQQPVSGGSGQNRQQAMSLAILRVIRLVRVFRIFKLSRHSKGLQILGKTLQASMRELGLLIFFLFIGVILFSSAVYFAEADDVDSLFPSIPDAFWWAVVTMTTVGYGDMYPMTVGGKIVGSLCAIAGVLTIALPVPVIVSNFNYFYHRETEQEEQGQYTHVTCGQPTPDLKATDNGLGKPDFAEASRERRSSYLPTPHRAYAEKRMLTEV
Chain of Potassium voltage-gated channel subfamily A member 6 (Rattus norvegicus) (P17659 whole entry): as above
Chain of Potassium voltage-gated channel subfamily A member 4 (Rattus norvegicus) (P15385 whole entry): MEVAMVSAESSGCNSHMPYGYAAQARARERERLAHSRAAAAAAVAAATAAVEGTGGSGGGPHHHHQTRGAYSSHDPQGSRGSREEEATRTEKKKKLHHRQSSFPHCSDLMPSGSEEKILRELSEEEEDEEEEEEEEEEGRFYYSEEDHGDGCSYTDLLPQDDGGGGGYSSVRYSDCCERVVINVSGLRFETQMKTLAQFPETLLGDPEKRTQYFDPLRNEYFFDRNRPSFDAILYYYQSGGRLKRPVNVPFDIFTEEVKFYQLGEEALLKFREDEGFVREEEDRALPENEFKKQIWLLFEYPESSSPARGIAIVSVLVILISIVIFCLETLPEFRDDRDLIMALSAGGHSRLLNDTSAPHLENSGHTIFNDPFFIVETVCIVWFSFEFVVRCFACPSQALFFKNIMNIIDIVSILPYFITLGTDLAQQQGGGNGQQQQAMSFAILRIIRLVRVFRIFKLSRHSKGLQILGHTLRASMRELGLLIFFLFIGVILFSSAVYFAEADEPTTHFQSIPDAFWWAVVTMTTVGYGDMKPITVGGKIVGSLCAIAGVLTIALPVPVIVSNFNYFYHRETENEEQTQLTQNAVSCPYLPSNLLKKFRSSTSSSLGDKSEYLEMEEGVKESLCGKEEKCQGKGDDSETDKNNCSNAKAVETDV
Chain of Potassium voltage-gated channel subfamily A member 4 (Rattus norvegicus, UniProt P15385) (P15385 whole entry): as above
Chain of Potassium voltage-gated channel subfamily A member 1 (Q09470 whole entry): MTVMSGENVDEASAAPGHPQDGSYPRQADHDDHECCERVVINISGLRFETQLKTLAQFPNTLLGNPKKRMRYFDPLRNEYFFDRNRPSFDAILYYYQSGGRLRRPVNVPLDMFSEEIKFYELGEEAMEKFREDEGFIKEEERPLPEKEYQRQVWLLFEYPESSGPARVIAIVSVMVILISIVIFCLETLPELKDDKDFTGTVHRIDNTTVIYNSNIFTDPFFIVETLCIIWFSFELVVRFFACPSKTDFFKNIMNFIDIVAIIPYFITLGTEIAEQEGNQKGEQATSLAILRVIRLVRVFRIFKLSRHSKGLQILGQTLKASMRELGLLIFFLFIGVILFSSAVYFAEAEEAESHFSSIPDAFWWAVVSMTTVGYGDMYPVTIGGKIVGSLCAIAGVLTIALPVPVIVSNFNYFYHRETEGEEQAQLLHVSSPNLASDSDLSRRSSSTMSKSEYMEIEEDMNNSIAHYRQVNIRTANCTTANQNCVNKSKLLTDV
Chain of Potassium voltage-gated channel subfamily A member 2 (P16389 whole entry): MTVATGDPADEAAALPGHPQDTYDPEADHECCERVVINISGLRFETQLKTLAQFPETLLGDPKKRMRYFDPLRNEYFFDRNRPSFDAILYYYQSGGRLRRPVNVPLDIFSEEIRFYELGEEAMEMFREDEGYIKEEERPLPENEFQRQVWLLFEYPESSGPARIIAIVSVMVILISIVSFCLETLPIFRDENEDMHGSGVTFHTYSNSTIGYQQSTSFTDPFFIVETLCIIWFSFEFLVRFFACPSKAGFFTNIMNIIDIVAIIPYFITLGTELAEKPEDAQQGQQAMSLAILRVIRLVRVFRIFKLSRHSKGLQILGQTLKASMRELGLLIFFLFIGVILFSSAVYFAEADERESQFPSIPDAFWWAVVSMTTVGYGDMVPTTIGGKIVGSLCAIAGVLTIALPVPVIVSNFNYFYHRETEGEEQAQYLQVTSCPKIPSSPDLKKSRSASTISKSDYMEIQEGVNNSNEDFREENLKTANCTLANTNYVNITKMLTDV

SMILES | IC50 [1] [µM] | IC50 [2] [µM] | IC50 [3] [µM] | IC50 [4] [µM] | IC50 [5] [µM] | inhibition [6] | inhibition [7] | inhibition [8] | inhibition [9] | inhibition [10] | IC50 [11] [µM] | inhibition [12] | inhibition [13] | IC50 [14] [µM] | IC50 [15] [µM] | IC50 [16] [µM]
O=c1ccc2c(OCCCCOc3ccccc3)c3ccoc3cc2o1 | 0.45 | 0.13 | 0.17 | 0.25 | 0.088 |  |  |  |  |  |  |  |  |  |  | 
Nc1ncc(/C=C/CNC(=O)c2ccc[nH]2)[nH]1 [CLATHRODIN] | > 30 | > 30 | > 30 | > 30 | > 30 | inactive | inactive | inactive | inactive | inactive | > 30 | inactive | inactive |  |  | 
CC(C)(C)OC(=O)N1CCC(C(=O)NC/C=C/c2c[nH]c(N)n2)CC1 |  |  |  |  |  | inactive | inactive | inactive | inactive | inactive | > 30 | inactive | inactive |  |  | 
Nc1nc(CCCNC(=O)c2cc3ccccc3[nH]2)c[nH]1 |  |  |  |  |  | inactive | inactive | inactive | inactive | inactive |  | inactive | inactive |  |  | 
Nc1nc(CCCNC(=O)C2Cc3ccccc3N2)c[nH]1 (stereo not given) |  |  |  |  |  | inactive | inactive | inactive | inactive | inactive | > 30 | inactive | inactive |  |  | 
Nc1nc(/C=C/CNC(=O)C2CCNCC2)c[nH]1 |  |  |  |  |  | 28% | inactive | inactive | 22% | inactive | > 30 | inactive | inactive |  |  | 
COc1ccc2[nH]c(C(=O)NC/C=C/c3c[nH]c(N)n3)cc2c1 |  |  |  |  |  | inactive | inactive | inactive | inactive | inactive | > 30 | inactive | inactive |  |  | 
Nc1nc(CCCNC(=O)c2cc(Br)c(Br)[nH]2)c[nH]1 |  |  |  |  |  | inactive | inactive | inactive | inactive | inactive | > 30 | inactive | inactive |  |  | 
Nc1ncc(/C=C/CNC(=O)c2cc(Br)c(Br)[nH]2)[nH]1 [OROIDIN] | > 30 | 4.9 | 2.1 | > 30 | 16 | 58% | inactive | 32% | inactive | 10% | 4.7 | inactive | inactive | 5.7 | > 10 | 0.82
Cc1[nH]c(C(=O)NC/C=C/c2c[nH]c(N)n2)c(Br)c1Br | > 30 | 29 | 12 | > 30 | > 30 | inactive | inactive | 33% | inactive | inactive | 17 | 41% | inactive | 0.23 | > 10 | > 10

Continued, values first:

IC50 [1] [µM] | IC50 [2] [µM] | IC50 [3] [µM] | IC50 [4] [µM] | IC50 [5] [µM] | inhibition [6] | inhibition [7] | inhibition [8] | inhibition [9] | inhibition [10] | IC50 [11] [µM] | inhibition [12] | inhibition [13] | IC50 [14] [µM] | IC50 [15] [µM] | IC50 [16] [µM] | SMILES
 |  |  |  |  | inactive | inactive | inactive | inactive | inactive | > 30 | inactive | inactive |  |  |  | Nc1nc(/C=C/CNC(=O)c2cccnc2)c[nH]1
> 30 | 24 | 17 | > 30 | > 30 | inactive | inactive | inactive | inactive | inactive | 9 | inactive | inactive |  |  |  | Nc1nc(/C=C/CNC(=O)c2cc3cc(Cl)ccc3[nH]2)c[nH]1
> 30 | 3.7 | 5.3 | > 30 | 7.6 | 32% | 10% | 11% | inactive | inactive | 2.5 | 22% | inactive |  |  |  | Nc1nc(/C=C/CNC(=O)c2cc(Br)c[nH]2)c[nH]1
> 30 | 1.6 | 1.5 | > 30 | 6.1 | inactive | 62% | 90% | inactive | inactive | 1.4 | inactive | inactive | 0.6 | 0.17 | > 10 | Nc1nc(/C=C/CNC(=O)c2cc(Cl)c(Cl)[nH]2)c[nH]1
> 30 | 7.9 | 8.8 | > 30 | > 30 | 28% | inactive | inactive | inactive | inactive | 14 | inactive | inactive |  |  |  | Nc1nc(/C=C/CNC(=O)c2cc3cc(F)ccc3[nH]2)c[nH]1
> 30 | 17 | 15 | > 30 | > 30 | inactive | 72% | 71% | 68% | inactive | 25 | inactive | inactive | 0.73 | > 10 | > 10 | Cc1[nH]c(C(=O)NC/C=C/c2c[nH]c(N)n2)cc1Cl
> 30 | 11 | 12 | > 30 | > 30 | inactive | inactive | 46% | inactive | inactive | 25 | 63% | inactive | 0.38 | 9.8 | > 10 | Cc1[nH]c(C(=O)NC/C=C/c2c[nH]c(N)n2)cc1Br
> 30 | 14 | 13 | > 30 | > 30 | inactive | inactive | inactive | inactive | inactive | 21 | 42% | inactive |  |  |  | Nc1nc(/C=C/CNC(=O)c2cc3ccccc3[nH]2)c[nH]1
